# Experimental data published in ChEMBL document CHEMBL3102816, “Design, synthesis and molecular modeling of novel N-acylhydrazone derivatives as pyruvate dehydrogenase complex E1 inhibitors” (Bioorg Med Chem, 2014).
# pIC50: −log10 of the molar value.
# Experiment: Inhibition of Escherichia coli […] expressed in Escherichia coli TB1 using sodium pyruvate as substrate assessed as reduction of 2,6-DCPIP preincubated for 3 mins followed by ThDP addition
# Method in brief: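 MBP-fused E. coli PDHc-E1 from plasmid pMal-C2X in strain TB1 (LB with 2% glucose, ampicillin, 37 °C to A600 0.6–0.8; 0.5 mM IPTG, 7 h, 25 °C), MBP affinity-purified, Bradford-quantified. Reaction: 50 mM K3PO4 pH 7.2, 2.0 mM pyruvate, 0.8 mM 2,6-DCPIP, enzyme, inhibitor at varied concentrations; 3 min at 37 °C, then ThDP added; DCPIP reduction read at 600 nm.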
row,Compound,pIC50
1,Cc1ncc(Cn2nnc(C(=O)N/N=C/c3ccccc3O)c2C)c(N)n1,4.93
2,Cc1ncc(Cn2nnc(C(=O)N/N=C/c3ccccn3)c2C)c(N)n1,4.64
3,Cc1ncc(Cn2nnc(C(=O)N/N=C/c3ccccc3Cl)c2C)c(N)n1,4.87
4,Cc1ncc(Cn2nnc(C(=O)N/N=C/c3ccccc3Br)c2C)c(N)n1,4.27
5,Cc1ncc(Cn2nnc(C(=O)N/N=C/c3ccc(Cl)c([N+](=O)[O-])c3)c2C)c(N)n1,5.77
6,Cc1cccc(/C=N/NC(=O)c2nnn(Cc3cnc(C)nc3N)c2C)c1,4.68
7,Cc1ncc(Cn2nnc(C(=O)N/N=C/c3ccc4c(c3)OCO4)c2C)c(N)n1,4.84

# Now from value to molecule:
row,pIC50,Compound
1,5.72,Cc1ncc(Cn2nnc(C(=O)N/N=C/c3ccc(Br)cc3)c2C)c(N)n1
2,3.96,Cc1ncc(Cn2nnc(C(=O)N/N=C/c3ccccc3)c2C)c(N)n1
3,6.19,Cc1ncc(Cn2nnc(C(=O)N/N=C/c3ccc([N+](=O)[O-])cc3)c2C)c(N)n1
4,5.46,Cc1ncc(Cn2nnc(C(=O)N/N=C/c3ccc(O)cc3)c2C)c(N)n1
5,5.72,Cc1ncc(Cn2nnc(C(=O)N/N=C/c3ccc(C(F)(F)F)cc3)c2C)c(N)n1
6,4.63,Cc1ncc(Cn2nnc(C(=O)N/N=C/c3cccc(O)c3)c2C)c(N)n1
7,5.63,Cc1ncc(Cn2nnc(C(=O)N/N=C/c3ccc(Cl)cc3)c2C)c(N)n1
8,4.30,Cc1ccc(/C=N/NC(=O)c2nnn(Cc3cnc(C)nc3N)c2C)cc1
9,5.10,Cc1ncc(Cn2nnc(C(=O)N/N=C/c3ccc(F)cc3)c2C)c(N)n1
